Source: ChEMBL document CHEMBL1128727, “Characterization of a class of peptide boronates with neutral P1 side chains as highly selective inhibitors of thrombin” (J Med Chem, 1995)
pKi: −log10 of the molar value.

Key:
Plasminogen [1] = molecular target: T1, Plasminogen (Homo sapiens, UniProt P00747); assay: Binding affinity against plasmin
Method in brief: (§1)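 Chromogenic pNA assays used human plasma factor Xa with S-2222, human plasmin with S-2251, human kidney urokinase with S-2444, and human plasma activated protein C with S-2366. Rates were read over 2 min at 25 °C. A 2 h enzyme–inhibitor preincubation tested for slow binding. For non-slow binders, Ki came from Lineweaver–Burk plots at five substrate levels over a 10-fold range around Km, using at least five points in duplicate.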

Prothrombin [2] = molecular target: T2, Prothrombin (Homo sapiens, UniProt P00734); assay: Binding affinity against gamma thrombin
Method in brief: (§2)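 Human α-thrombin or human γ-thrombin was assayed with S-2238 (H-D-Phe-Pip-Arg-pNA), with velocity measured over 2 min at 25 °C. A 2 h preincubation screened for slow binding. For competitive inhibitors, Ki came from Lineweaver–Burk plots at five substrate concentrations over 10-fold around Km; slow binders were fitted to the slow-binding rate equations. At least five points were run in duplicate.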

Coagulation factor X = Coagulation factor X (Homo sapiens, UniProt P00742); assay: Binding affinity against Coagulation factor X; method in brief: as §1
Chain of Coagulation factor X (P00742 41-179 limits assumed): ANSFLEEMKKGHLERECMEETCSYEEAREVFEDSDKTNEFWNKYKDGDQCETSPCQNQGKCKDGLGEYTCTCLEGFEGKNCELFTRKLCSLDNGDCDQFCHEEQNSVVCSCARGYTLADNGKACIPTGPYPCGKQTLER
Chain of Coagulation factor X (P00742 235-488 limits assumed): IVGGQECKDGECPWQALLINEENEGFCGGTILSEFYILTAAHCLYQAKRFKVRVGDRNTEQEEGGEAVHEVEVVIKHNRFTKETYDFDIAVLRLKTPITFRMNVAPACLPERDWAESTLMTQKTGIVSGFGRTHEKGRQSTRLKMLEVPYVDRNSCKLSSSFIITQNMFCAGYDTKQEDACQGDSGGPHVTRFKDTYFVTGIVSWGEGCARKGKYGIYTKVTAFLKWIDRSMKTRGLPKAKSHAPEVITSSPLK

[3] = molecular target: Plasma kallikrein (Homo sapiens) (UniProt P03952); assay: Binding affinity against plasma kallikrein
Chain of Plasma kallikrein (Homo sapiens) (P03952 whole entry, looked up): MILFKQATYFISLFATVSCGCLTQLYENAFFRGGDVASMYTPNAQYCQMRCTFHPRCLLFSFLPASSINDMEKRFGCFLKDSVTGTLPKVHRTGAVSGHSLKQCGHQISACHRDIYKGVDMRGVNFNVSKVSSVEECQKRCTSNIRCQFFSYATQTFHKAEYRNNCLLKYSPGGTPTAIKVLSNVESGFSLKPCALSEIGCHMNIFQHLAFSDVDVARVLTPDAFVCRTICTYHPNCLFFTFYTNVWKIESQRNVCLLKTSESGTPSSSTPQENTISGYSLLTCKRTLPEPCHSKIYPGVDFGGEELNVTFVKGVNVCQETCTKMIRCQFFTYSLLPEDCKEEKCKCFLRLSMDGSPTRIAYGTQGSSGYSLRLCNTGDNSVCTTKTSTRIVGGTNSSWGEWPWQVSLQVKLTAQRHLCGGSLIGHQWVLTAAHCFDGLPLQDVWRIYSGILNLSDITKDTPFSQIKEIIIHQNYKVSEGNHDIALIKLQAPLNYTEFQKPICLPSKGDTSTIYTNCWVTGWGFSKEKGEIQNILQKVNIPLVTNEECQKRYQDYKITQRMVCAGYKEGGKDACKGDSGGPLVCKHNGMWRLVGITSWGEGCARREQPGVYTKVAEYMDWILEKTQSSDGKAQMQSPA

[4] = Concentration of inhibitor required to produce a 2-fold prolongation in activated partial Thromboplastin time (APTT) in human plasma; format: functional
Method in brief: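 Pooled citrated normal human plasma, APTT reagent and inhibitor were incubated for 5 min at 37 °C. Clotting was started with CaCl2 from a 25 mM aqueous solution and timed on a coagulometer. The inhibitor concentration that doubled the APTT was determined in duplicate.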

Prothrombin [5] = molecular target: T2, Prothrombin; assay: Binding affinity against thrombin; method in brief: as §2
Serine protease 1 = molecular target: T3, Serine protease 1 (Bos taurus, UniProt P00760); assay: Binding affinity against Trypsin
T3 sequence (P00760 whole entry): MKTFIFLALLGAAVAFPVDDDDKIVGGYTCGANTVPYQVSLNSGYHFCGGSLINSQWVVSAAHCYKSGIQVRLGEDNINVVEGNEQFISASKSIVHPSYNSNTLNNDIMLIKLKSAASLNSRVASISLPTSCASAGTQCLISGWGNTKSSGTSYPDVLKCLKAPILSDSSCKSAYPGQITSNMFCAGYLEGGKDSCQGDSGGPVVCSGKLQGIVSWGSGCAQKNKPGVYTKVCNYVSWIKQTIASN
Method in brief: (§3)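 Enzymes: bovine pancreatic α-chymotrypsin with S-2586 (MeO-Suc-Arg-Pro-Tyr-pNA), human plasma kallikrein with S-2288, porcine pancreatic elastase with Suc-Ala-Ala-Ala-pNA, and bovine pancreatic trypsin. Initial velocity was read at 25 °C over 2 min. A 2 h preincubation was used to screen for slow binding. For competitive inhibitors, Ki came from Lineweaver–Burk plots at five substrate concentrations spanning 10-fold around Km, using at least five points in duplicate.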

[6] = Binding affinity against protein Ca; method in brief: as §1
Prothrombin [7] = molecular target: T2, Prothrombin; assay: Binding affinity against alpha thrombin; method in brief: as §2
[8] = molecular target: Urokinase-type plasminogen activator (Homo sapiens, UniProt P00749); assay: Binding affinity against Urokinase plasminogen activator; method in brief: as §1
Chymotrypsinogen A = Chymotrypsinogen A (Bos taurus, UniProt P00766); assay: Binding affinity against Chymotrypsin; method in brief: as §3
Prothrombin [9] = molecular target: T2, Prothrombin; assay: Concentration of inhibitor required to produce a 2-fold prolongation in Thrombin time (TT)
Method in brief: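 Pooled citrated normal human plasma was incubated with inhibitor for 1 min at 37 °C; the inhibitor was serially diluted in buffer from a DMSO stock. Human α-thrombin was then added from a 5 units/mL solution in 50 mM sodium phosphate, 0.1% PEG, pH 7.4. Clotting was timed on a coagulometer, and the concentration that doubled the thrombin time was determined in duplicate.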

Plasminogen [10] = molecular target: T1, Plasminogen; assay: Binding affinity against Plasmin; method in brief: as §1
Cathepsin G = molecular target: T4, Cathepsin G (Homo sapiens, UniProt P08311); assay: Binding affinity against cathepsin G
T4 sequence (P08311 whole entry): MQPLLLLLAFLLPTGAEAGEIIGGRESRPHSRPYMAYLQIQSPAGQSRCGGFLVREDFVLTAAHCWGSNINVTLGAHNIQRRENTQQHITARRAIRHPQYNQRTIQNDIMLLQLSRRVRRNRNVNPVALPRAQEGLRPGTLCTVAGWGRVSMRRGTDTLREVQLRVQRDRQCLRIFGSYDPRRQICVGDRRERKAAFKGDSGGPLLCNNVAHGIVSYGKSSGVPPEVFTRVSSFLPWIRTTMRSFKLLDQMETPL

T1 sequence (P00747 97-580 limits assumed): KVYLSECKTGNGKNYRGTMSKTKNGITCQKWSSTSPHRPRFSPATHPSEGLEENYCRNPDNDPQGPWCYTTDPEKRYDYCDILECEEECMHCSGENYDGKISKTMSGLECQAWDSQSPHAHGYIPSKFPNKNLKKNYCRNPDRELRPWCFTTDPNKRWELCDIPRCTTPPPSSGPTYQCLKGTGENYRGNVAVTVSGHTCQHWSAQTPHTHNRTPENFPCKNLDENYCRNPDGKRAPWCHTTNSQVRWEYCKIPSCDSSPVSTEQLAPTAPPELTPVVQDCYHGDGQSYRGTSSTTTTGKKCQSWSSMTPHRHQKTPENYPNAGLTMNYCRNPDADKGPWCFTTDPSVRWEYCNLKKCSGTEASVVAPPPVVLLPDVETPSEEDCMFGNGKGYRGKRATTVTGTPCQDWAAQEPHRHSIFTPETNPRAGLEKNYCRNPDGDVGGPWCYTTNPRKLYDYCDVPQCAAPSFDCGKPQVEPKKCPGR
T1 sequence (P00747 581-810 limits assumed): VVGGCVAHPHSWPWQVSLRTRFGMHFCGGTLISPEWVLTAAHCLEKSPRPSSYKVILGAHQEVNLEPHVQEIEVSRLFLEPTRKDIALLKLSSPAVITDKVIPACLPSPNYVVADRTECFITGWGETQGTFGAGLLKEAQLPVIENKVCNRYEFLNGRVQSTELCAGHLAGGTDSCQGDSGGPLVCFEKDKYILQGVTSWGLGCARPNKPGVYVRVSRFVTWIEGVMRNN

pKi (Plasminogen [1]) | pKi (Prothrombin [2]) | pKi [3] | pKi (Prothrombin [5]) | pKi (Serine protease 1) | pKi [6] | pKi (Prothrombin [7]) | pKi [8] | pKi (Chymotrypsinogen A) | TT (Prothrombin [9]) [µM] | SMILES | APTT [4] [µM] | other results
4.89 | 6.85 | 3.43 | – | 5.62 | 4.49 | 7.09 | 3.85 | 5.84 | 16 | CCC(C)(C)C(NC(=O)[C@@H]1CCCN1C(=O)[C@H](Cc1ccc2ccccc2c1)NC(=O)OCc1ccccc1)B1O[C@@H]2CC3CC(C3(C)C)[C@]2(C)O1 (stereo partly specified) | 110 | pKi (Coagulation factor X): 4.64
– | – | – | 7.70 | – | – | – | – | – | – | Cc1ccc(CCC(NC(=O)[C@@H]2CCCN2C(=O)[C@H](Cc2ccccc2)NC(=O)OCc2ccccc2)B2O[C@@H]3CC4CC(C4(C)C)[C@]3(C)O2)cc1 (stereo partly specified) | – | –
– | – | – | 7.54 | – | – | – | – | – | – | CC1(C)C2CC1[C@]1(C)OB(C(CCCl)NC(=O)[C@@H]3CCCN3C(=O)[C@H](Cc3ccccc3)NC(=O)OCc3ccccc3)O[C@@H]1C2 (stereo partly specified) | – | –
– | – | – | – | – | – | – | – | – | 0.54 | CCCCCC(NC(=O)[C@@H]1CCCN1C(=O)[C@H](Cc1ccccc1)NC(=O)OCc1ccccc1)B1O[C@@H]2CC3CC(C3(C)C)[C@]2(C)O1 (stereo in doubt; 3) [listing 1 of 2 here] | – | –
5.54 | 7.72 | 3.92 | 7.72 | 6.49 | 5.80 | 7.72 | 4.64 | 6.94 | – | CCCCCC(NC(=O)[C@@H]1CCCN1C(=O)[C@H](Cc1ccccc1)NC(=O)OCc1ccccc1)B1O[C@@H]2CC3CC(C3(C)C)[C@]2(C)O1 (stereo in doubt; 3) [listing 2 of 2 here] | 2.3 | pKi (Coagulation factor X): 6.24
– | – | – | 7.68 | – | – | – | – | – | – | COCCC(NC(=O)[C@@H]1CCCN1C(=O)[C@H](Cc1ccccc1)NC(=O)OCc1ccccc1)B1O[C@@H]2CC3CC(C3(C)C)[C@]2(C)O1 (stereo partly specified) | – | –
5.26 | 7.62 | 5.02 | 8.15 | 6.57 | 5.38 | 8.15 | 4.82 | 6.82 | 1.1 | CCC(C)(C)C(NC(=O)[C@@H]1CCCN1C(=O)[C@H](Cc1ccccc1)NC(=O)OCc1ccccc1)B1O[C@@H]2CC3CC(C3(C)C)[C@]2(C)O1 (stereo partly specified) | 4 | pKi (Coagulation factor X): 5.59
– | – | – | 6.00 | – | – | – | – | – | – | CCC(NC(=O)[C@@H]1CCCN1C(=O)[C@H](Cc1ccccc1)NC(=O)OCc1ccccc1)B1O[C@@H]2CC3CC(C3(C)C)[C@]2(C)O1 (stereo partly specified) | – | –
4.77 | 7.47 | < 4.20 | 7.09 | 6.25 | < 4.20 | 7.55 | < 4.20 | 5.54 | 21 | CCC(C)(C)C(NC(=O)[C@@H]1CCCN1C(=O)[C@@H](NC(=O)OCc1ccccc1)C(c1ccccc1)c1ccccc1)B1O[C@@H]2CC3CC(C3(C)C)[C@]2(C)O1 (stereo partly specified) | 50 | pKi (Plasminogen [10]): 4.77
5.35 | 7.96 | < 5.37 | 7.74 | 6.82 | < 5.37 | 7.74 | < 5.37 | 7.96 | 0.53 | CC1(C)C2CC1[C@]1(C)OB(C(Cc3ccccc3)NC(=O)[C@@H]3CCCN3C(=O)[C@H](Cc3ccccc3)NC(=O)OCc3ccccc3)O[C@@H]1C2 (stereo partly specified) | 2.5 | pKi (Coagulation factor X): 5.92

The next lines start with the molecule.

SMILES | pKi (Plasminogen [1]) | pKi (Prothrombin [2]) | pKi [3] | pKi (Prothrombin [5]) | pKi (Serine protease 1) | pKi [6] | pKi (Prothrombin [7]) | pKi [8] | pKi (Chymotrypsinogen A) | TT (Prothrombin [9]) [µM] | APTT [4] [µM] | other results
COCCC[C@@H](NC(=O)[C@@H]1CCCN1C(=O)[C@@H](Cc1ccccc1)NC(=O)OCc1ccccc1)B1O[C@@H]2CC3CC(C3(C)C)[C@]2(C)O1 (stereo in doubt; 9a) [listing 1 of 2 here] | 5.11 | 7.55 | 5.21 | 8.15 | 6.17 | 5.68 | 8.15 | 4.09 | 5.92 | – | 3.4 | pKi (Coagulation factor X): 5.51
COCCC[C@@H](NC(=O)[C@@H]1CCCN1C(=O)[C@@H](Cc1ccccc1)NC(=O)OCc1ccccc1)B1O[C@@H]2CC3CC(C3(C)C)[C@]2(C)O1 (stereo in doubt; 11) | – | – | – | 6.92 | – | – | – | – | – | – | – | –
CC1(C)C2CC1[C@]1(C)OB(C(Cc3ccccc3)NC(=O)[C@@H]3CCCN3C(=O)[C@@H](NC(=O)OCc3ccccc3)C(c3ccccc3)c3ccccc3)O[C@@H]1C2 (stereo partly specified) | 5.52 | 7.23 | 5.02 | 6.89 | 6.36 | < 5.32 | 6.89 | < 4.32 | 7.68 | 5.2 | >50 | pKi (Coagulation factor X): 5.37
COCCCC(NC(=O)[C@@H]1CCCN1C(=O)[C@H](Cc1ccccc1)NC(=O)OCc1ccccc1)B1O[C@@H]2CC3CC(C3(C)C)[C@]2(C)O1 (stereo partly specified) | – | – | – | 4.96 | – | – | – | – | – | – | – | –
CCCCCC(NC(=O)[C@@H]1CCCN1C(=O)[C@H](Cc1ccccc1)NC(=O)OCc1ccccc1)B1O[C@@H]2CC3CC(C3(C)C)[C@]2(C)O1 (stereo in doubt; 2) | – | – | – | 7.59 | – | – | – | – | – | – | – | –
CC1(C)C2CC1[C@]1(C)OB(C(CCCBr)NC(=O)[C@@H]3CCCN3C(=O)[C@H](Cc3ccccc3)NC(=O)OCc3ccccc3)O[C@@H]1C2 (stereo in doubt; 12) | – | – | – | 8.15 | – | – | – | – | – | – | – | –
CCCCCC(NC(=O)[C@@H]1CCCN1C(=O)[C@H](Cc1ccccc1)NC(=O)OCc1ccccc1)B1O[C@@H]2CC3CC(C3(C)C)[C@]2(C)O1 (stereo in doubt; 21) | – | – | – | 7.00 | – | – | – | – | – | – | – | –
COCCC[C@@H](NC(=O)[C@@H]1CCCN1C(=O)[C@@H](Cc1ccccc1)NC(=O)OCc1ccccc1)B1O[C@@H]2CC3CC(C3(C)C)[C@]2(C)O1 (stereo in doubt; 9a) [listing 2 of 2 here] | – | – | – | – | – | – | – | – | – | 2.8 | – | –
COCCC[C@@H](NC(=O)[C@@H]1CCCN1C(=O)[C@@H](Cc1ccccc1)NC(=O)OCc1ccccc1)B1O[C@@H]2CC3CC(C3(C)C)[C@]2(C)O1 (stereo in doubt; 9b) | – | – | – | 8.15 | – | – | – | – | – | – | – | –
CC1(C)C2CC1[C@]1(C)OB(C(CCCBr)NC(=O)[C@@H]3CCCN3C(=O)[C@H](Cc3ccccc3)NC(=O)OCc3ccccc3)O[C@@H]1C2 (stereo in doubt; 13) | – | – | – | 4.82 | – | – | – | – | – | – | – | –
CCCCCCCCC(NC(=O)[C@@H]1CCCN1C(=O)[C@H](Cc1ccccc1)NC(=O)OCc1ccccc1)B1O[C@@H]2CC3CC(C3(C)C)[C@]2(C)O1 (stereo partly specified) | – | – | – | 7.37 | – | – | – | – | – | 3.9 | >50 | –
CC1(C)C2CC1[C@]1(C)OB(C(CCC3OCCO3)NC(=O)[C@@H]3CCCN3C(=O)[C@H](Cc3ccccc3)NC(=O)OCc3ccccc3)O[C@@H]1C2 (stereo partly specified) | – | – | – | 7.60 | – | – | – | – | – | 3.4 | 18 | –
COCCCC(NC(=O)[C@@H]1CCCN1C(=O)[C@@H](NC(=O)OCc1ccccc1)C(c1ccccc1)c1ccccc1)B1O[C@@H]2CC3CC(C3(C)C)[C@]2(C)O1 (stereo partly specified) | 4.92 | 8.40 | 4.47 | 8.52 | 7.27 | 5.62 | 8.70 | 4.48 | 5.53 | 0.63 | 20 | pKi (Coagulation factor X): 5.14
COCCC[C@@H](NC(=O)[C@@H]1CCCN1C(=O)[C@@H](Cc1ccccc1)NC(=O)OCc1ccccc1)B1O[C@@H]2CC3CC(C3(C)C)[C@]2(C)O1 (stereo in doubt; 10) | – | – | – | 8.15 | – | – | – | – | – | – | – | –
CC(C)C(NC(=O)[C@@H]1CCCN1C(=O)[C@@H](NC(=O)OCc1ccccc1)C(c1ccccc1)c1ccccc1)B1O[C@@H]2CC3CC(C3(C)C)[C@]2(C)O1 (stereo partly specified) | – | – | – | 7.72 | – | – | – | – | – | – | – | –
CC1(C)C2CC1[C@]1(C)OB(C(CCCBr)NC(=O)[C@@H]3CCCN3C(=O)[C@H](Cc3ccccc3)NC(=O)OCc3ccccc3)O[C@@H]1C2 (stereo in doubt; 14) | – | – | – | 6.89 | – | – | – | – | – | – | – | –
CCCCCC(NC(=O)[C@@H]1CCCN1C(=O)[C@@H](NC(=O)OCc1ccccc1)C(c1ccccc1)c1ccccc1)B1O[C@@H]2CC3CC(C3(C)C)[C@]2(C)O1 (stereo partly specified) | 4.62 | 7.57 | 3.80 | 7.38 | 6.35 | 4.28 | 7.38 | 3.27 | 5.92 | – | – | pKi (Coagulation factor X): 4.89; pKi (Cathepsin G): 4.84
